Bioassay records from PubChem BioAssay.
Sampled rows, rich in hits. Any-hit rate of the full collection: about 2.2%.
PfG6PD inh = PfG6PD enzyme inhibitors, primary screen, biochemical, fluorescence intensity, uHTS; PfGluPho enzyme, NADPH resazurin-diaphorase fluorescence; 0.78% of 350,000 active; AID 504690, 2011; inhibition, % at 20 µM; glucose-6-phosphate dehydrogenase-6-phosphogluconolactonase (Plasmodium falciparum 3D7);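 active = inhibition reaching at least a set limit at 20 µM in the primary screen, cut at about 59% in these data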;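 also: 0% = DMSO wells with substrate and 100% = DMSO wells lacking glucose-6-phosphate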
HKDC1 inhibitor = HKDC1 hexokinase inhibitors, primary screen, biochemical, fluorescence, uHTS | inhibition, % at 20 µM | 0.16% of 340,000 active | AID 493160, 2011 | Q2TB90 | recombinant HKDC1, G6PDH/diaphorase resazurin coupled fluorescence;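 active = inhibition above about 35% when tested at 20 µM, limit read from the data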;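 also: plate controls were DMSO wells with enzyme for no effect and DMSO wells lacking enzyme for full effect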
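Assay system – recombinant HKDC1 (HK5) hexokinase enzyme, produced in-house · Input – HKDC1 at 5 µg/mL · Reagent – glucose plus 1 mM ATP as hexokinase substrates · Timing – 90 min reaction incubation at room temperature, dark · Measured by – G6PDH/diaphorase-coupled fluorescence, 1 mM NADP, 100 µM resazurin, 525/613 nm · Benchmarks – DMSO-enzyme wells negative, buffer-substituted wells positive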
ABHD5 PLIN5 PPI = ABHD5-PLIN5 interaction inhibitors, primary screen, cell lysate, split luciferase complementation, luminescence. inhibition, % at 4 µM. Split G. princeps luciferase complementation, 4 h. 0.78% of 360,000 active;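 active = inhibition above the mean inhibition across every tested compound plus 3 SD, cut at about 22% in these data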;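 also: 0% = DMSO only wells and the 100% control is not disclosed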
Target sequence (Q00G26 whole entry, looked up): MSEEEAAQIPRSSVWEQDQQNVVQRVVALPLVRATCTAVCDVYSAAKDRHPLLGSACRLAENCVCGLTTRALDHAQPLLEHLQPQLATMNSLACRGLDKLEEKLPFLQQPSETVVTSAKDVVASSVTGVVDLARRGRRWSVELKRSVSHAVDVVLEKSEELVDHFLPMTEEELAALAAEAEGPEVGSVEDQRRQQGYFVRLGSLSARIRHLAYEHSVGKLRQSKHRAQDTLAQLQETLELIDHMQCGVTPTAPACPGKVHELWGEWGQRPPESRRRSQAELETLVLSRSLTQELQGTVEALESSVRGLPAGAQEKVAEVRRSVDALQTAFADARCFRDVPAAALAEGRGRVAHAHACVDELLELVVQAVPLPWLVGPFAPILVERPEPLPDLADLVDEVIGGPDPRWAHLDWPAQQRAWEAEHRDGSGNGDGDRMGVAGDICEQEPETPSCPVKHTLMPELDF
Target sequence (Q8WTS1 whole entry, looked up): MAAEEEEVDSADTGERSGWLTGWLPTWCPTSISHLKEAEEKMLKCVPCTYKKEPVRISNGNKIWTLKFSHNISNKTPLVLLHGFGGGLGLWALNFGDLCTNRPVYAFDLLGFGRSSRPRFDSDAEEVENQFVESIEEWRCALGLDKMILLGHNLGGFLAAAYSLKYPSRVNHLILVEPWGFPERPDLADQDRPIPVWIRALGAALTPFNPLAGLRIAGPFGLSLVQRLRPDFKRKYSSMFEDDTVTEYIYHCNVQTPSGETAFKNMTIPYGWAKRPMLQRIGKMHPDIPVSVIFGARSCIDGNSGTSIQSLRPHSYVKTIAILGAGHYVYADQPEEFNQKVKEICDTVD
Exocytosis inh = LAMP-1 surface exposure blockers, TALL-104 cells – cell-based, flow cytometry, MLPCN library, primary screen. TALL-104 LAMP-1 surface exposure; cells stimulated with thapsigargin and PMA. AID 651702, 2012. inhibition, % at 10 µM. 0.66% of 360,000 active;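 active = inhibition above about 55%, limit read from the data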
ABHD5 PLIN5 conf = ABHD5-PLIN5 interaction inhibitors, confirmation, biochemical, luminescence; shares compounds with ABHD5 PLIN5 PPI; inhibition, % at 4 µM; 67% of 2,200 active; in the data active = inhibition above about 23%;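 also: 0% = DMSO vehicle wells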
HNF4 split-luc = HNF4 dimerization inhibitors, counter-screen for ABHD5-PLIN5 interaction inhibitor project, biochemical, split-luciferase complementation, luminescence; shares compounds with ABHD5 PLIN5 PPI; inhibition, % at 4 µM; 77% of 2,200 active; AID 651674, 2012;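 active = mean inhibition across replicate wells exceeding the computed hit threshold, cut at about 13% in these data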;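 also: light from luciferase halves that rejoin when HNF4 fusion proteins dimerize; 0% = DMSO only wells and the 100% control is not given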
Starred values were filed as active, the others as inactive; . = no result shown.

SMILES	PfG6PD inh	HKDC1 inhibitor	ABHD5 PLIN5 PPI	Exocytosis inh	ABHD5 PLIN5 conf	HNF4 split-luc
Nc1nc(Sc2c([N+](=O)[O-])cc(C(F)(F)F)cc2[N+](=O)[O-])n[nH]1	9	0	58*	20	79*	98*
CCOc1cc(CN2CCN(CCOCCO)CC2)ccc1OC	-3	-8	0	2	.	.
Cc1ccc(-c2nc3c(c(=O)c4ccccc4n3C)c(=O)n2Cc2ccco2)cc1	23	9	37*	-4	19	13*
Oc1cccc(Nc2nc(N3CCOCC3)nc(N3CCOCC3)n2)c1	27	2	25*	14	9	15*
Cc1ccccc1C(=O)NCC(=O)OC(C)C(=O)NCc1ccco1 (stereo not given)	-8	-5	25*	3	5	2
CCOc1ccccc1N(CC(=O)Nc1cc(OC)ccc1OC)S(=O)(=O)c1ccccc1	18	2	8	-1	.	.
COc1ccc(C(=O)C(CN2CCOCC2)c2ccccc2)cc1F (stereo not given)	-12	0	24*	2	9	63*
COc1ccc2c(c1)CC(N1CCN(C)CC1)c1cc(OC)ccc1S2 (stereo not given)	18	8	17	44	.	.
Cc1ccc(NC(=O)c2cnccn2)c(Br)c1	-4	-4	100*	-3	2	1
O=S(=O)(Nc1cccc2ccccc12)c1ccccc1	34	12	1	-2	.	.
O=C1C(Cc2ccccc2)Nc2ncnc(N3CCCCC3)c2N1Cc1ccc(Cl)cc1 (stereo not given)	13	7	4	2	.	.
COc1c(/C=N/Nc2ccc(C(=O)O)cc2)c(CCN(C)C(C)=O)cc2c1OCO2	7	-5	2	-3	.	.
Cc1cccc(CS(=O)(=O)c2ncc(Cl)c(C(=O)Nc3c(C)cccc3C)n2)c1	19	1	75*	55	89*	107*
C/C(Cl)=C\Cn1c(O)c(N=NC(N)=S)c2cc(Br)ccc21	7	13	-9	4	.	.
C=CCn1c(SCC(=O)NCCOC)nc2scc(-c3ccco3)c2c1=O	24	0	32*	-2	42*	82*
O=C(O)c1cccc(NC(=S)N/N=C/c2cccc(O)c2)c1	-4	-7	-5	-3	.	.
Cc1ccc(S(=O)(=O)N2CCN(c3ccccc3)CC2)c(C)c1	-11	-2	10	8	.	.
Cc1cc(C)nc(SCC(=O)N(C)CC(=O)Nc2c(Cl)cccc2Cl)n1	-13	2	5	-8	.	.
Cc1ccc(SC(CC(=O)c2ccc(C)cc2)C(=O)O)cc1 (stereo not given)	-4	-5	69*	55	29*	73*
CN(c1ccccc1)S(=O)(=O)c1cccc(NC(=O)C2CC(=O)N(Cc3ccccc3)C2)c1 (stereo not given)	3	-2	-3	46	.	.
COc1ccc(NC(=O)C2CC(=O)N(c3ccccc3Cl)C2)c(OC)c1 (stereo not given)	3	-4	5	0	.	.
O=C(NCc1ccco1)c1ccccc1-c1ccccc1	-7	2	-7	-4	.	.
CC(C)(C)n1ncc2c(=O)n(Cc3cccc(Cl)c3)cnc21	0	-5	-5	0	.	.
Cc1ccc(Cc2c(-c3ccc(F)cc3)nc3ccc(Br)cn23)cc1	.	.	-8	7	.	.
CCN(Cc1ccncc1)Cc1ccc(OC)cc1OC	-10	-6	26*	-7	-1	8
SMILES	PfG6PD inh	HKDC1 inhibitor	ABHD5 PLIN5 PPI	Exocytosis inh	ABHD5 PLIN5 conf	HNF4 split-luc
CC1(C)CC(=O)C2=C(C1)OC1=C(C(=O)CC(C)(C)C1)C2c1ccc(O)cc1O	41	11	87*	36	102*	108*
CCOC(=O)c1cc2c(=O)n3ccccc3nc2n(Cc2ccco2)c1=NC(=O)c1ccccc1OCC	11	-2	24*	2	14	45*
CCOc1ccc2[nH]c(=O)c(CN(Cc3ccco3)C(=O)c3ccc(Br)cc3)cc2c1	-2	9	30*	5	89*	92*
Cc1cc2nc(-c3cccc(Br)c3)c(Cc3ccccc3)n2c(C)c1Br	.	.	28*	9	32*	17*
COc1ccccc1/C=C/C(=O)OCC(=O)N1CCc2ccccc21	10	-2	-16	2	.	.
CC(C)(C)OC(=O)N[C@@H](Cc1ccccc1)c1nnc(SCC(N)=O)o1	11	-7	0	-5	.	.
CC1(C)CC(=O)C2=C(C1)OC1=C(C(=O)CC(C)(C)C1)C2c1ccc(O)c([N+](=O)[O-])c1	-18	-4	0	0	.	.
COc1ccc(C2C(C#N)=C(N)Oc3cc(C)n(Cc4ccco4)c(=O)c32)cc1 (stereo not given)	23	1	32*	-1	66*	68*
COCCn1c(SCC#N)nnc1-c1ccccc1O	0	-16	57*	1	4	0
Cc1cccc(C)c1NC(=O)C(c1ccccc1)n1c(=O)c(-c2ccco2)nc2ccccc21 (stereo not given)	.	.	88*	1	56*	23*
CCc1ccc(C(=O)Nc2cc(C)ccc2F)s1	16	-1	-3	2	.	.
CN(C)CCCN(C(=O)CCc1ccccc1)c1nc2ccc(Br)cc2s1	7	-1	39*	45	27*	5
O=C(NCCc1nnc2ccc(NCc3ccccc3Cl)nn12)c1ccccc1	-4	0	52*	-5	6	4
Cc1cccc(C)c1NC(=O)C(c1ccc(C#N)cc1)n1c(=O)c(-c2ccco2)nc2ccccc21 (stereo not given)	.	.	50*	16	63*	8
CCOC(=O)c1ccc(NC(=O)c2nc(SC)ncc2Cl)cc1	-3	1	-2	-12	.	.
COCCCNC(=O)C(C)N1c2cccc3cccc(c23)S1(=O)=O (stereo not given)	6	12	2	-2	.	.
Cc1ccc(C(=O)C(C(=O)/C=C/c2ccccc2)=C2SCCCS2)cc1	19	17	31*	1	66*	50*
O=C(O)c1ccc(Nc2cc(Cl)c3nonc3c2[N+](=O)[O-])cc1	9	-5	31*	-5	63*	95*
CC(=O)C[C@H](O)CC(=O)[C@H]1OC(=O)CCCCCCCc2ccccc21	-6	-4	5	46	.	.
